Measured values from ChEMBL document CHEMBL1124174, “Substituted benzamides. 1. Potential nondopaminergic antagonists of chemotherapy-induced nausea and emesis” (J Med Chem, 1988).
Values joined by “and” are separate entries in the source; they are usually repeats but may differ in a detail not shown here. Equal values may be shown once.

What was measured:
Mustela putorius furo [1] = experiment: In vivo antagonism of cisplatin-induced emesis in ferret measured as percentage protection for twice the dose of 1 mg/kg and in 3 ferrets; assay type: functional
Summary of the method: (§1)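 Nonfasted castrated male Fitch ferrets (1–1.5 kg) had jugular catheters implanted ≥48 h earlier under anesthesia. Compounds or saline were given iv twice, 5 min before and 90 min after cisplatin (12 mg/kg iv; 12 mg/mL in warm 0.9% saline). Emesis was observed up to 4 h; events within 1 min counted as one episode. Results were given as mean emetic episodes and % protection versus a pooled historical/concurrent control. t test versus saline.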

Mustela putorius furo [2] = experiment: In vivo antagonism of cisplatin-induced emesis in ferret measured as emetic episodes, twice the dose of 3 mg/kg and in 3 ferrets; assay type: functional; summary of the method: as §1
[3] = biological target: D(2) dopamine receptor (Rattus norvegicus) (UniProt P61169); experiment: In vivo antagonism activity against D2 receptor was measured as stereotypy in rat when administered subcutaneously; assay type: functional, organism-based
Summary of the method: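 Male Long Evans rats (275 g) were dosed sc in dilute aqueous HCl (pH 4.5-5.5) 30 min before apomorphine (1 mg/kg sc).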

D(2) dopamine receptor = D(2) dopamine receptor (Rattus norvegicus, UniProt P61169); experiment: In vitro antagonistic activity against Dopamine receptor D2 was evaluated for the inhibition of [3H]spiperone binding
Summary of the method: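 Rat striatal membranes were prepared by differential centrifugation in 50 mM Tris pH 7.4 at 4 °C. Membrane protein (10 mg) was incubated 15 min at 37 °C with 0.1 nM [3H]spiperone and varying competitor concentrations. Buffer: 50 mM Tris HCl pH 7.5, 0.1% ascorbic acid, pargyline, 120 mM NaCl, 5 mM KCl, 2 mM CaCl2, 1 mM MgCl2. (+)-Butaclamol defined nonspecific binding. Bound ligand was collected by filtration and scintillation counted. IC50 by log-logit regression.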

[4] = biological target: D(2) dopamine receptor (Rattus norvegicus) (UniProt P61169); experiment: In vivo antagonistic activity against dopamine D2 receptor was measured as catalepsy in rat when administered subcutaneously; assay type: functional, organism-based
Summary of the method: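 Male Long Evans rats (275 g) received graded sc doses in dilute aqueous HCl (pH 4.5-5.5). They were observed 180 min for catalepsy, scored when the animal stayed stationary ≥15 s on a four-cork template.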

Mustela putorius furo [5] = experiment: In vivo antagonism of cisplatin-induced emesis in ferret measured as emetic episodes, twice the dose of 1 mg/kg and in 3 ferrets; assay type: functional; summary of the method: as §1
[6] = biological target: D(2) dopamine receptor (Canis lupus familiaris) (UniProt Q9GJU1); experiment: In vivo antagonism activity against dopamine D2 receptor was measured as emesis in dog when administered subcutaneously; assay type: functional, organism-based
Mustela putorius furo [7] = experiment: In vivo antagonism of cisplatin-induced emesis in ferret measured as percentage protection for twice the dose of 3 mg/kg and in 3 ferrets; assay type: functional; summary of the method: as §1
Canis familiaris [8] = experiment: In vivo antagonism of cisplatin-induced emesis in dog measured as emetic episodes, twice the dose of 1 mg/kg in 2 dogs; assay type: functional, Canis lupus familiaris
Summary of the method: (§2)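 Nonfasted mature male or female beagles were dosed sc twice, 30 min before and 120 min after cisplatin (3 mg/kg iv; 3 mg/mL in warm 0.9% saline, used immediately). Emesis was observed up to 5 h; events within 2 min counted as one episode. Results were given as mean emetic episodes and % protection versus a dynamic control (historical and concurrent saline means pooled). t test versus saline.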

Canis familiaris [9] = experiment: In vivo antagonism of cisplatin-induced emesis in dog measured as percentage protection for twice the dose of 1 mg/kg in 2 dogs; assay type: functional, Canis lupus familiaris; summary of the method: as §2

Sequence of D(2) dopamine receptor (Rattus norvegicus) (P61169 whole entry): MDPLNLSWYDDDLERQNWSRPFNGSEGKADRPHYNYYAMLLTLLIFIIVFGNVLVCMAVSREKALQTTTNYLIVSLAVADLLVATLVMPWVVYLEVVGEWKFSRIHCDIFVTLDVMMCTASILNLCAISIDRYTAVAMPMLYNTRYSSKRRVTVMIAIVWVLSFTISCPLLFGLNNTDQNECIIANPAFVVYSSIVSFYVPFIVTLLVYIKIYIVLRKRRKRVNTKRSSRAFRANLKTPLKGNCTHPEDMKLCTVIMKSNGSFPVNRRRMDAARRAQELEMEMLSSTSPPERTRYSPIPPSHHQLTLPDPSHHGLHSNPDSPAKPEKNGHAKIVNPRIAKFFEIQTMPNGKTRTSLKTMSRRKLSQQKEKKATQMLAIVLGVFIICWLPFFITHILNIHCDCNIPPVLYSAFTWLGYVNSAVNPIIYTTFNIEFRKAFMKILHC
Sequence of D(2) dopamine receptor (P61169 whole entry): as above
Sequence of D(2) dopamine receptor (Canis lupus familiaris) (Q9GJU1 whole entry): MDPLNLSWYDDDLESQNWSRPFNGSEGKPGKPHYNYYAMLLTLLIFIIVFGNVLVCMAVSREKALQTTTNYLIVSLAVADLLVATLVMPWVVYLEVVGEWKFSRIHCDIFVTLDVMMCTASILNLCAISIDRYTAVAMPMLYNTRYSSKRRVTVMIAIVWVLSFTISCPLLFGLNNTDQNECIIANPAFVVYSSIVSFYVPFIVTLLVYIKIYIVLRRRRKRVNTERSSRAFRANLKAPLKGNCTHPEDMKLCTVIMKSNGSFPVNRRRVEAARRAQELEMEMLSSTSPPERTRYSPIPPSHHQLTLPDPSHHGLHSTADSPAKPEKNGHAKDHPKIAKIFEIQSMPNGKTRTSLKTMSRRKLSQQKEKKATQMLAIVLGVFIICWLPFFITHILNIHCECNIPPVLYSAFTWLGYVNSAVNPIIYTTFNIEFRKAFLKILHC

Row | Compound | ED50 [3] [mg/kg] | IC50 (D(2) dopamine receptor) [nM] | Protection (Mustela putorius furo [1]) [%] | Emetic episodes (Mustela putorius furo [2]) | ED50 [4] [mg/kg] | Emetic episodes (Mustela putorius furo [5]) | ED50 [6] [mg/kg] | Protection (Mustela putorius furo [7]) [%] | Protection (Mustela putorius furo [5]) [%] | Protection (Mustela putorius furo [1]; 1 mg/kg) | Emetic episodes (Canis familiaris [8]) | Protection (Canis familiaris [9]) [%] | Emetic episodes (Mustela putorius furo [2]; 3 mg/kg)
1 | CCN(CC)CCNC(=O)c1cc(Cl)c(N)cc1OCCOCCOC | > 40 | > 1000 | 39 | 1.7 | > 40 | 4.3 | > 3 | 76 | – | – | – | – | –
2 | CCN(CC)CCNC(=O)c1cc(Cl)c(N)cc1OCC1OCCO1 | > 40 | > 1000 | – | 2.3 | > 40 | 4 | > 3 | 67 | 43 | – | – | – | –
3 | CCN(CC)CCNC(=O)c1cc(Cl)c(N)cc1OCC(C)(C)O | > 40 | > 1000 | – | 1.3 | > 40 | 3 | > 3 | – | – | 84% and 57% | – | – | –
4 | CCN(CC)CCNC(=O)c1cc(Cl)c(N)cc1OCC1=NCCN1 | > 40 | > 1000 | – | 1 | > 40 | – | > 3 | 86 | – | – | 1.5 | 88 | –
5 | CCN(CC)CCNC(=O)c1cc(Cl)c(N)cc1OCc1ccccn1 | > 40 | > 1000 | 67 | 1 | > 40 | 2.3 | > 3 | 86 | – | – | – | – | –
6 | CCN(CC)CCNC(=O)c1cc(Cl)c(N)cc1OCC(O)COC (configuration not stated) | > 40 | > 1000 | – | 3.3 | > 40 | – | > 3 | 54 | – | – | – | – | –
7 | CCN(CC)CCNC(=O)c1cc(Cl)c(N)cc1OCC1(C)CO1 (configuration not stated) | > 40 | > 1000 | – | 3.3 | > 40 | – | > 3 | 53 | – | – | – | – | –
8 | CCN(CC)CCNC(=O)c1cc(Cl)c(N)cc1OCCC1(C)OCCO1 | > 40 | > 1000 | – | 1.3 | > 40 | – | > 3 | 80 | – | – | – | – | –
9 | CCN(CC)CCNC(=O)c1cc(Cl)c(N)cc1OC/C(C)=N/O | > 40 | > 1000 | – | 0 | > 40 | – | > 3 | 100 | – | – | 2.5 | 79 | –
10 | CCN(CC)CCNC(=O)c1cc(Cl)c(N)cc1OCC(=O)OC | > 40 | > 1000 | – | 5 | > 40 | – | > 3 | 30 | – | – | – | – | –
11 | C=CCC(Oc1cc(N)c(Cl)cc1C(=O)NCCN(CC)CC)C(C)=O (configuration not stated) | > 40 | > 1000 | – | 2.3 | > 40 | 1.7 | > 3 | 68 | 76 | – | 6 | 52 | –
12 | CCN(CC)CCNC(=O)c1cc(Cl)c(N)c2c(C)c(C)oc12 | > 40 | > 1000 | – | 3.3 | > 40 | – | > 3 | 53 | – | – | – | – | –
13 | CCN(CC)CCN1CCOc2cc(N)c(Cl)cc2C1=O | > 40 | > 1000 | 14 | – | > 40 | 6 | > 3 | – | – | – | – | – | –

Now from value to compound, other results behind:

Row | ED50 [3] [mg/kg] | IC50 (D(2) dopamine receptor) [nM] | Compound | Protection (Mustela putorius furo [1]) [%] | Emetic episodes (Mustela putorius furo [2]) | ED50 [4] [mg/kg] | Emetic episodes (Mustela putorius furo [5]) | ED50 [6] [mg/kg] | Protection (Mustela putorius furo [7]) [%] | Protection (Mustela putorius furo [5]) [%] | Protection (Mustela putorius furo [1]; 1 mg/kg) | Emetic episodes (Canis familiaris [8]) | Protection (Canis familiaris [9]) [%] | Emetic episodes (Mustela putorius furo [2]; 3 mg/kg)
14 | > 40 | > 1000 | CCN(CC)CCNC(=O)c1cc(Cl)c(N)cc1OC(C)/C(C)=N/O (configuration not stated) | 44 | – | > 40 | 4.3 | > 3 | – | – | – | – | – | –
15 | > 40 | > 1000 | C/C=C/COc1cc(N)c(Cl)cc1C(=O)NCCN(CC)CC | – | 0.7 | > 40 | – | > 3 | 90 | – | – | 2.5 | 80 | –
16 | > 40 | > 1000 | CCN(CC)CCNC(=O)c1cc(Cl)c(N)cc1OCCOC | – | – | > 40 | – | > 3 | – | – | – | 1.5 | 88 | 1.7 and 5
17 | > 40 | > 1000 | CCN(CC)CCC[S+]([O-])c1cc(Cl)c(N)cc1OC (configuration not stated) | – | 2 | > 40 | – | > 1 | 70 | – | – | – | – | –
18 | > 40 | > 1000 | CCN(CC)CCNC(=O)c1cc(Cl)c(N)cc1OC1CCCC1=O (configuration not stated) | 21 | – | > 40 | 5.7 | > 3 | – | – | – | – | 87 | –
19 | > 40 | > 1000 | CCN(CC)CCNC(=O)c1cc(Cl)c(N)cc1OC1CCCC[C@@H]1O (some centres not stated) | – | 3 | > 40 | – | > 3 | 60 | – | – | 4 | 66 | –
20 | > 40 | > 1000 | CCN(CC)CCNC(=O)c1cc(Cl)c(N)cc1OCCO | – | 2.3 | > 40 | – | > 3 | 68 | – | – | 3 | 76 | –
21 | > 40 | > 1000 | CCN(CC)CCNC(=O)c1cc(Cl)c(N)cc1OCC(O)Cc1ccccc1 (configuration not stated) | 54 | – | > 40 | 3.3 | > 3 | – | – | – | – | – | –
22 | > 40 | > 1000 | CCN(CC)CCNC(=O)c1cc(Cl)c(N)cc1OCC(=O)c1cccs1 | – | 0.3 | > 40 | – | – | 95 | – | – | 3 | 75 | –
23 | > 40 | > 1000 | CCN(CC)CCNC(=O)c1cc(Cl)c(N)cc1OCc1cc(C)no1 | – | 2 | > 40 | – | > 3 | 72 | – | – | – | – | –
